What was measured:
Caspase-1 [1] = target: T1, Caspase-1 (Homo sapiens, UniProt P29466); assay: Inhibition of human ICE
T1 sequence (P29466 whole entry): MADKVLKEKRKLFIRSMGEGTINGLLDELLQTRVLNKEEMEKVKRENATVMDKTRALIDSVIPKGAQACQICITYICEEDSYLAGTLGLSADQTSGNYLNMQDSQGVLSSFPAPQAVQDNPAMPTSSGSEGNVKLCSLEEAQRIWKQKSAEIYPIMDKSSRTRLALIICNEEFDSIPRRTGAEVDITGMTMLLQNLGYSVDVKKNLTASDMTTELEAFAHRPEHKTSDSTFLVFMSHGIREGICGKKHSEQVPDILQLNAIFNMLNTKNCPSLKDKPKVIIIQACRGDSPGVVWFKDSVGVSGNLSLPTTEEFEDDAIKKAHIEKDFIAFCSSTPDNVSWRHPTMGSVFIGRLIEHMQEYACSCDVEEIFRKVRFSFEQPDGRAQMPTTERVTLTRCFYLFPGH

[2] = Selectivity ratio of human ICE to caspase 3
[3] = Selectivity ratio of human ICE to caspase 4
[4] = Selectivity ratio of human ICE to caspase 6
[5] = Selectivity ratio of human ICE to caspase 8
Homo sapiens = species on record: Homo sapiens; assay: Half life in human plasma
Caspase-1 [6] = target: T2, Caspase-1 (Mus musculus, UniProt P29452); assay: Inhibition of mouse ICE
T2 sequence (P29452 whole entry): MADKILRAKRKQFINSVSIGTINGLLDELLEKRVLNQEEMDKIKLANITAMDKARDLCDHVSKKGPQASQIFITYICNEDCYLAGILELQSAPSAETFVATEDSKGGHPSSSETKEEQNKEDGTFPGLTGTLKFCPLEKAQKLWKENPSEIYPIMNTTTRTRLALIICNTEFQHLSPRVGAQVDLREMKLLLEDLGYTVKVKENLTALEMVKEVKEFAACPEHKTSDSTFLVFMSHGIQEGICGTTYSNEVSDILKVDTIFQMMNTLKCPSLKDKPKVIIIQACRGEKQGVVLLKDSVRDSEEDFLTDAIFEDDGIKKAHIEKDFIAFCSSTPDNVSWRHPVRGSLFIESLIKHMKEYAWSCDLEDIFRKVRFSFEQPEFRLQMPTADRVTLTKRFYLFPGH

PBMC = assay: Inhibition of LPS-induced IL1-beta production in human PBMC by ELISA; assay type: functional, cell-based
In short: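 Human PBMC were suspended in RPMI 1640 with glutamine, penicillin, streptomycin and 2% human AB serum, at 10^6 cells per well. Cells were stimulated overnight with 10 ng/mL LPS, with or without inhibitor. Mature IL-1β in the harvested medium was measured by ELISA.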

Mus musculus = assay: Reduction of IL1-beta level in human PBMC cells xenografted SCID mouse at 3 mg/kg, iv after 2 hrs; assay type: functional; parameters: scale not given: the % may be the effect or the level left
In short: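 huSCID model: SCID mice were injected with human PBMC 15 min before the start. At time zero they received LPS at 5 mg/kg iv. Compound was given at 3 mg/kg iv, and mice were bled at 2 h.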

| SMILES | IC50 (Caspase-1 [1]) | Ki (Caspase-1 [1]) | Selectivity ratio [2] | Selectivity ratio [3] | Selectivity ratio [4] | Selectivity ratio [5] | half-life (Homo sapiens) | Ki (Caspase-1 [6]) | IC50 (PBMC) | Activity (Mus musculus) |
| --- | --- | --- | --- | --- | --- | --- | --- | --- | --- | --- |
| CC(C)[C@H](CC(=O)NCCn1c(-c2cccnc2)nc2ccccc21)C(=O)N[C@H](C=O)CC(=O)O | 26.5 nM | 3.85 nM | > 200 | > 200 | > 200 | > 200 |  |  |  |  |
| CC(C)[C@H](CC(=O)NCCc1c[nH]c2ccccc12)C(=O)N[C@H](C=O)CC(=O)O | 23.1 nM | 5.02 nM | > 200 | > 200 | > 200 | > 200 |  |  |  |  |
| CC(C)[C@H](CC(=O)N1CCN(c2ccccc2)CC1)C(=O)N[C@H](C=O)CC(=O)O | 7810 nM | 1020 nM | > 200 | > 200 | > 200 | > 200 |  |  |  |  |
| CC(C)[C@H](CC(=O)NCCn1ccc2ccccc21)C(=O)N[C@H](C=O)CC(=O)O | 45.3 nM | 4.03 nM | > 200 | > 200 | > 200 | > 200 |  |  |  |  |
| CC(C)[C@H](CC(=O)NCCc1ccnc2ccccc12)C(=O)N[C@H](C=O)CC(=O)O | 4.77 nM | 1.31 nM | > 200 | > 200 | > 200 | > 200 |  |  |  |  |
| CC(C)[C@H](CC(=O)NCCNc1cccc(Cl)c1)C(=O)N[C@H](C=O)CC(=O)O | 11.2 nM | 0.95 nM | > 200 | > 200 | > 200 | > 200 |  |  |  |  |
| Cc1cc2nc(C)n(CCNC(=O)C[C@H](C(=O)N[C@H](C=O)CC(=O)O)C(C)C)c2cc1C | 9.18 nM | 1.26 nM | > 200 | > 200 | > 200 | > 200 |  |  |  |  |
| CC(C)[C@H](CC(=O)NCCC(=O)c1ccccc1)C(=O)N[C@H](C=O)CC(=O)O | 398 nM | 118 nM | > 200 | > 200 | > 200 | > 200 |  |  |  |  |
| COc1ccc(CCCNC(=O)C[C@H](C(=O)N[C@H](C=O)CC(=O)O)C(C)C)cc1 | 410 nM | 70.9 nM | > 200 | > 200 | > 200 | > 200 |  |  |  |  |
| CC(C)[C@H](CC(=O)NCCc1cccc2nc(OCCN(C)C)ccc12)C(=O)N[C@H](C=O)CC(=O)O | 102 nM | 16.7 nM | > 200 | > 200 | > 200 | > 200 |  |  |  |  |
| CC(C)[C@H](CC(=O)NCCc1cccc2ccccc12)C(=O)N[C@H](C=O)CC(=O)O | 5.7 nM | 0.58 nM | > 200 | > 200 | > 200 | > 200 |  |  |  |  |
| CC(C)[C@H](CC(=O)N(CCOc1ccccc1)C(C)C)C(=O)N[C@H](C=O)CC(=O)O | 584 nM | 100 nM | > 200 | > 200 | > 200 | > 200 |  |  |  |  |
| CC(C)[C@H](CC(=O)NCCn1cnc2ccccc21)C(=O)N[C@H](C=O)CC(=O)O | 33.7 nM | 20 nM | > 200 | > 200 | > 200 | > 200 |  |  |  |  |
| CCO[C@H]1OC(=O)C[C@@H]1NC(=O)[C@@H](CC(=O)NCCc1cccc2ncccc12)C(C)C |  |  | > 200 | > 200 | > 200 | > 200 | 4.3 h |  |  |  |
| CC(C)[C@H](CC(=O)NCCc1cncc2ccccc12)C(=O)N[C@H](C=O)CC(=O)O | 12 nM | 4.3 nM | > 200 | > 200 | > 200 | > 200 |  |  |  |  |
| Cc1cc2ncn(CCNC(=O)C[C@H](C(=O)N[C@H](C=O)CC(=O)O)C(C)C)c2cc1C | 14.5 nM | 2.81 nM | > 200 | > 200 | > 200 | > 200 |  |  |  |  |

| SMILES | IC50 (Caspase-1 [1]) | Ki (Caspase-1 [1]) | Selectivity ratio [2] | Selectivity ratio [3] | Selectivity ratio [4] | Selectivity ratio [5] | half-life (Homo sapiens) | Ki (Caspase-1 [6]) | IC50 (PBMC) | Activity (Mus musculus) |
| --- | --- | --- | --- | --- | --- | --- | --- | --- | --- | --- |
| O=C[C@H](CC(=O)O)NC(=O)[C@@H]1CCCN2C(=O)CC[C@H](NC(=O)c3nccc4ccccc34)C(=O)N12 [VRT-18858] | 3.4 nM | 0.6 nM |  |  |  |  |  | 7 nM | 380 nM | 62% |
| CCC(C)O[C@H]1OC(=O)C[C@@H]1NC(=O)[C@@H](CC(=O)NCCc1cccc2ncccc12)C(C)C (some centres undefined) |  |  | > 200 | > 200 | > 200 | > 200 | 7.7 h |  |  |  |
| CC(C)[C@H](CC(=O)NCCc1cc(N(C)C)nc2ccccc12)C(=O)N[C@H](C=O)CC(=O)O | 3.61 nM | 3 nM | > 200 | > 200 | > 200 | > 200 |  |  |  |  |
| CC(=O)N[C@@H](Cc1ccc(O)cc1)C(=O)N[C@H](C(=O)N[C@@H](C)C(=O)N[C@H](C=O)CC(=O)O)C(C)C | 17 nM | 0.7 nM | > 200 | > 200 | > 200 | > 200 |  | 9 nM | 1200 nM | 69% |
| CC(C)[C@H](CC(=O)N(CCOc1ccccc1)CCC(=O)O)C(=O)N[C@H](C=O)CC(=O)O | 114 nM | 9.24 nM | > 200 | > 200 | > 200 | > 200 |  |  |  |  |
| CC(C)[C@H](CC(=O)NCCc1cccc2ncccc12)C(=O)N[C@H]1CC(=O)O[C@H]1OC1CCCC1 |  |  | > 200 | > 200 | > 200 | > 200 | 15.7 h |  |  |  |
| CCC(C)O[C@@H]1OC(=O)C[C@@H]1NC(=O)[C@@H](CC(=O)NCCc1cccc2ncccc12)C(C)C (some centres undefined) |  |  | > 200 | > 200 | > 200 | > 200 | 3.9 h |  |  |  |
| CC(C)[C@H](CC(=O)NCCCc1ccccc1)C(=O)N[C@H](C=O)CC(=O)O |  |  | > 200 | > 200 | > 200 | > 200 |  |  |  |  |
| CC(C)[C@H](CC(=O)NCCc1cccc2ncccc12)C(=O)N[C@H](C=O)CC(=O)O | 5.81 nM | 1.81 nM |  |  |  |  |  | 14.4 nM | 650 nM | 52% |
| CC(C)[C@H](CC(=O)NCCc1c[nH]c2ccc(F)cc12)C(=O)N[C@H](C=O)CC(=O)O | 37 nM | 7.9 nM | > 200 | > 200 | > 200 | > 200 |  |  |  |  |
| Cc1nc2ccccc2n1CCNC(=O)C[C@H](C(=O)N[C@H](C=O)CC(=O)O)C(C)C | 23.8 nM |  |  |  |  |  |  | 18.7 nM | 2900 nM | 68% |
| Cc1c(CCNC(=O)C[C@H](C(=O)N[C@H](C=O)CC(=O)O)C(C)C)c2ccccc2n1C | 42.5 nM | 0.9 nM | > 200 | > 200 | > 200 | > 200 |  |  |  |  |
| CC(C)[C@H](CC(=O)NCCOc1ccccc1)C(=O)N[C@H](C=O)CC(=O)O | 539 nM | 16.9 nM | > 200 | > 200 | > 200 | > 200 |  |  |  |  |
| Cc1[nH]c2ccccc2c1CCNC(=O)C[C@H](C(=O)N[C@H](C=O)CC(=O)O)C(C)C | 18 nM | 1.29 nM |  |  |  |  |  | 13.4 nM | 1500 nM | 54% |
| Cc1ccc2c(c1)ncn2CCNC(=O)C[C@H](C(=O)N[C@H](C=O)CC(=O)O)C(C)C | 15.3 nM | 4.85 nM | > 200 | > 200 | > 200 | > 200 |  |  |  |  |
| CC(C)[C@H](CC(=O)N1CCCC(Oc2ccccc2)C1)C(=O)N[C@H](C=O)CC(=O)O (some centres undefined) | 170 nM | 21.5 nM | > 200 | > 200 | > 200 | > 200 |  |  |  |  |

— ChEMBL document CHEMBL1221254, “Succinic acid amides as P2-P3 replacements for inhibitors of interleukin-1beta converting enzyme (ICE or caspase 1)” (Bioorg Med Chem Lett, 2010)
